A short description of series [1]: Solubility in PBS buffer. The series is classed as physicochemical.
Series [2] deals with PRMT5/MEP50 complex (Homo sapiens, UniProt O14744). Put plainly: Displacement of fluorophore-labeled RIOK1 from human PRMT5/WDR77 hetero octameric complex expressed in Sf9 cells by competition fluorescence polarization (FP) assay. (Polarisation of emitted light reports the rotation of a fluorescent probe.)
Series [3] can be described thus: Stability in human plasma assessed as compound remaining relative to control. It counts as ADME, cell-free.
Series [4] is described as follows: Stability in mouse plasma assessed as compound remaining relative to control. It counts as ADME, cell-free.
Series [5] concerns the target T1, Protein arginine N-methyltransferase 5 (Homo sapiens, UniProt O14744). Put plainly: Covalent inhibition of human PRMT5 assessed as initial binding constant by LC-MS analysis.
Series [6] has as its target T1, Protein arginine N-methyltransferase 5. Briefly: Covalent inhibition of human PRMT5 assessed as Kinact/Ki ratio by LC-MS analysis.
Series [7] shares this target. Briefly: Covalent inhibition of human PRMT5 assessed maximum potential inactivation rate by LC-MS analysis.
Series [8] concerns the target Methylosome protein WDR77 (Homo sapiens) (UniProt Q9BQA1). Put plainly: Binding affinity to human wild type WDR77 assessed as increase in protein mass by deconvoluted mass spectra analysis. The method, boiled down:
(§1)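 Purified untagged PRMT5:WDR77 (Sf9 co-expressed) exchanged into 10 mM HEPES 7.4, 150 mM NaCl, 1 mM TCEP. Protein diluted to 10 μM; 10 μL protein plus 1 μL compound (0.5 mM stock in DMSO) or DMSO in 90 μL buffer, 4 h at RT. Intact mass by LC-ToF on C4 column at 80 °C, positive ESI, spectra deconvoluted by MaxEnt1.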

The target in series [9] is PRMT5/MEP50 complex (Homo sapiens) (UniProt O14744+Q9BQA1). Put plainly: Displacement of full-length pICIn protein from human PRMT5/WDR77 hetero octameric complex at 2 uM pretreated by SPR competition assay. For orientation: SPR reads the build-up and loss of mass on a sensor chip optically.
Series [10] deals with T1, Protein arginine N-methyltransferase 5. Briefly: Binding affinity to human wild type PRMT5 assessed as increase in protein mass by deconvoluted mass spectra analysis. The procedure, abridged:
as §1

Series [11] in a line: Displacement of fluorophore-labeled RIOK1 from human PRMT5 C278A mutant/WDR77 hetero octameric complex expressed in Sf9 cells by competition fluorescence polarization (FP) assay. The method, boiled down: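 Competition FP with Sf9-expressed untagged PRMT5:WDR77 (WT or C278A) at 200 nM protomer and 10 nM fluorophore-labeled RIOK1 PBM peptide probe. […] Incubated at RT, read at 40 min, 8-point dose range, triplicate. Normalized to DMSO (100) and unlabeled peptide control at 20 μM (0).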

Series [12] concerns Protein arginine N-methyltransferase 5 (Homo sapiens), O14744 [C278A]. Briefly: Binding affinity to human PRMT5 C278A mutant assessed as increase in protein mass by deconvoluted mass spectra analysis. The method, boiled down:
as §1

Series [13] can be described thus: Disruption of human N-terminal SmBiT peptide-tagged PRMT5/N-terminal LgBiT tagged RIOK1 complex expressed in intact HEK293T cells measured after 40 mins by NanoBiT assay. The series is classed as cell-based. Conditions: HEK-293T.

This is an account of results in ChEMBL document CHEMBL4825730, “Discovery of a First-in-Class Inhibitor of the PRMT5-Substrate Adaptor Interaction” (J Med Chem, 2021).

The structures appear in SMILES notation. ≈ marks a conversion by molar mass, not a printed value. Calls of active or inactive are those of the source. No cut-off for these calls is given here.

Sequence of PRMT5/MEP50 complex (O14744 whole entry): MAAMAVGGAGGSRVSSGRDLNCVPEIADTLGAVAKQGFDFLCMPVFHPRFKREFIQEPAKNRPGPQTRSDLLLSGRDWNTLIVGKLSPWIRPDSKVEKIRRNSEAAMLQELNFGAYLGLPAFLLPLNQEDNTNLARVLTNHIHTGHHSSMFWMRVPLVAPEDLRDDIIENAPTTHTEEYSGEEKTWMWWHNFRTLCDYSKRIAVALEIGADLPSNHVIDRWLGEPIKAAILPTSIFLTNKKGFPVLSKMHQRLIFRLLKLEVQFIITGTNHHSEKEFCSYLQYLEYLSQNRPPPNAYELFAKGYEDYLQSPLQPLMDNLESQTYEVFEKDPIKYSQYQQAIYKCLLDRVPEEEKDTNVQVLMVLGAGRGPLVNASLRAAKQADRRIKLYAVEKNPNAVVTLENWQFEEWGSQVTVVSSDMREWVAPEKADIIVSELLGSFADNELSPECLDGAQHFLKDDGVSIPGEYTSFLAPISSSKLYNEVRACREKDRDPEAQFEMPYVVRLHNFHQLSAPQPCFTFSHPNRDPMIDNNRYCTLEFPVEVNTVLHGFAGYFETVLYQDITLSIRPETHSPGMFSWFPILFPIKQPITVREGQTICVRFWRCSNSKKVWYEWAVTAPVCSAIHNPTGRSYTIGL
Sequence of PRMT5/MEP50 complex (Q9BQA1 whole entry, further chain): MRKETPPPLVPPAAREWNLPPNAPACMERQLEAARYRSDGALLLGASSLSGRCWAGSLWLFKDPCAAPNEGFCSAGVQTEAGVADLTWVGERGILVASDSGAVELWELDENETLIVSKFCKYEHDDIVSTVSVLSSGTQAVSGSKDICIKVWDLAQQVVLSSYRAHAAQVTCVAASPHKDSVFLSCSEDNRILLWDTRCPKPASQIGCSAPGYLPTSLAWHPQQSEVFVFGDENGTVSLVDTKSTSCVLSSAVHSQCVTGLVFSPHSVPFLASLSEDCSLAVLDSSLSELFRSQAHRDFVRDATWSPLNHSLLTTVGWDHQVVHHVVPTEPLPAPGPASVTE
T1 sequence (O14744 whole entry): as the sequence (O14744 whole entry) above
Sequence of Protein arginine N-methyltransferase 5 (Homo sapiens), O14744 [C278A] (O14744 whole entry C278A): as the sequence (O14744 whole entry) above, with C278A counted along it
Sequence of Methylosome protein WDR77 (Homo sapiens) (Q9BQA1 whole entry): as the sequence (Q9BQA1 whole entry, further chain) above

One may read the solubility as the concentration that dissolves in the medium under given conditions. The low end stands for little dissolved substance, the high end for much dissolved substance. One may read the IC50 as the concentration needed to halve the response being measured. The low end stands for greater potency in that assay, the high end for weaker potency in that assay. `CCc1ccc(NC(=O)Cn2ncc(Cl)c(Cl)c2=O)cc1S(=O)(=O)NCCc1ccccn1` displayed a solubility in series [1] of 12 µM (≈ 6.12 µg/mL). This compound also displayed an IC50 in [2] of 4.2 µM.

Take `Cc1ccc(NC(=O)Cn2ncc(Cl)c(Cl)c2=O)cc1S(=O)(=O)NCCc1ccncc1`: the solubility in series [1] stood at 93 µM (≈ 46.2 µg/mL). The Stabilty came out at 92% in series [3] and 2% in series [4]. The compound further came in with an IC50 in [2] of 2.5 µM.

The compound `Cc1ccc(NC(=O)C(C)n2ncc(Cl)c(C)c2=O)cc1S(=O)(=O)NCCc1ccccn1` (racemic) showed a half-maximal inhibitory concentration (IC50) in [2] of over 200 µM.

`Cc1ccc(N(C)C(=O)[C@H](C)n2ncc(Cl)cc2=O)cc1S(=O)(=O)NCCc1ccccn1` displayed a solubility in series [1] of 114 µM (≈ 55.9 µg/mL). Further, the IC50 in series [2] was over 200 µM.

`CN(C)S(=O)(=O)N1CCCC(NC(=O)Cn2ncc(Cl)c(Cl)c2=O)C1` (stereo not given) came in with a solubility in series [1] of 98 µM (≈ 40.4 µg/mL). In series [2], this compound returned an IC50 of over 200 µM.

Consider `Cc1ccc(NC(=O)[C@@H](C)n2ncc(Cl)c(Cl)c2=O)cc1S(=O)(=O)NCCc1ccccn1`, for which the solubility in series [1] was 70 µM (≈ 35.7 µg/mL). Also, the Stabilty in series [3] is on record as 95%; in series [4], 97%. Besides, in series [5], the Ki came to 78 µM. Besides, in series [6], the Ratio was determined as 226 M⁻¹ s⁻¹. This compound also registered an IC50 in series [2] of 55.4 µM. In series [7], this compound registered a Kinact of 1.05 min⁻¹.

For the compound `Cc1ccc(NC(=O)Cn2ncc(F)cc2=O)cc1S(=O)(=O)NCCc1ccccn1`, the Ki in [5] is 58 µM. Also, the 50% inhibitory concentration (IC50) in series [2] stood at 35.6 µM.

With `Cc1ccc(NC(=O)Cn2ncc(Cl)c(Cl)c2=O)cc1S(=O)(=O)NCCc1ccccn1`, the outcome in [8] and in series [12] was inactive. For the same compound, the outcome in [9] and in series [10] was Active. Also, the Ki in series [5] was 8 µM. Further, the IC50 in series [2] was 2.2 µM; in series [11] it was over 100 µM.

`Cc1ccc(NC(=O)Cn2ncc(Cl)c(Cl)c2=O)cc1S(=O)(=O)N1CCN(C)CC1`: in [1], the solubility was 89 µM (≈ 42.2 µg/mL). For the same compound, the results for the Stabilty in series [3] and in [4] were 72% and 0%, respectively. Also, in series [2], the half-maximal inhibitory concentration (IC50) stood at 10.1 µM.

`Cc1ccc(NC(=O)Cn2ncc(Cl)c(Cl)c2=O)c(C)c1S(=O)(=O)NCCc1ccccn1`: in series [1], the solubility is 7.8 µM (≈ 3.98 µg/mL). For the same compound, the IC50 in series [2] amounted to 39 µM.

Take `Cc1ccc(NC(=O)Cn2ncc(Cl)c(Cl)c2=O)cc1S(=O)(=O)NCCc1cccnc1`: in series [1], the solubility is 88 µM (≈ 43.7 µg/mL). Moreover, the Stabilty in series [3] came to 100%; in [4], 21%. This compound displayed an IC50 in series [2] of 4.6 µM.

Turning to `Cc1ccc(NC(=O)[C@H](C)n2ncc(Cl)c(Cl)c2=O)cc1S(=O)(=O)NCCc1ccccn1`, the solubility in series [1] came out at 64 µM (≈ 32.7 µg/mL). Moreover, the Stabilty in [3] and in series [4] was 92% throughout. Further, the Ki in [5] is 2 µM. The Ratio in [6] is 14600 M⁻¹ s⁻¹. In addition, the IC50 in series [2] amounted to 0.3 µM. The Kinact in series [7] was determined as 1.95 min⁻¹.

Consider `Cc1ccc(N(C)C(=O)Cn2ncc(Cl)c(Cl)c2=O)cc1S(=O)(=O)NCCc1ccccn1`, for which the solubility in [1] is 86 µM (≈ 43.9 µg/mL). The values for the Stabilty in series [3] and in series [4] were 89% and 86%, respectively. The compound further yielded an IC50 in series [2] of over 200 µM.

`Cc1ccc(NC(=O)Cn2ncc(F)c(Cl)c2=O)cc1S(=O)(=O)NCCc1ccccn1`: in [2], the IC50 was 0.37 µM.

`O=C(Cn1ncc(Cl)c(Cl)c1=O)Nc1cccc(S(=O)(=O)NCCc2ccccn2)c1` had a solubility in [1] of 19 µM (≈ 9.16 µg/mL). This compound registered a 50% inhibitory concentration (IC50) in series [2] of 19.2 µM.

In series [1], `COc1ccc(NC(=O)Cn2ncc(Cl)c(Cl)c2=O)cc1S(=O)(=O)NCCc1ccccn1` yielded a solubility of 96 µM (≈ 49.2 µg/mL). In series [2], the IC50 was found to be 23.3 µM.

On to `Cc1ccc(NC(=O)Cn2ncc(Cl)c(Cl)c2=O)cc1S(=O)(=O)N1CCCCC1`, for which, in [1], the solubility was 0.8 µM (≈ 0.367 µg/mL). For the same compound, the IC50 in series [2] came out at 12.7 µM.

In turn, `Cc1ccc(NC(=O)Cn2ncc(F)c(C)c2=O)cc1S(=O)(=O)NCCc1ccccn1` displayed a 50% inhibitory concentration (IC50) in series [2] of 72.1 µM.

With `Cc1ccc(NC(=O)Cn2nccc(Cl)c2=O)cc1S(=O)(=O)NCCc1ccccn1`, the IC50 in series [13] was over 100 µM; in series [2] it was over 200 µM.

`Cc1cc(C)c(S(=O)(=O)NCCc2ccccn2)cc1NC(=O)Cn1ncc(Cl)c(Cl)c1=O` returned a solubility in [1] of 14 µM (≈ 7.15 µg/mL). Moreover, the half-inhibitory concentration (IC50) in series [2] turned out to be 6.1 µM.

The compound `Cc1ccc(NC(=O)Cn2ncc(Cl)c(Cl)c2=O)nc1S(=O)(=O)NCCc1ccccn1` had a solubility in series [1] of 5 µM (≈ 2.49 µg/mL). The values for the Stabilty in series [3] and in [4] were 96% and 75%, respectively. Further, the IC50 in series [2] turned out to be 4.5 µM.

For the compound `Cc1ccc(NC(=O)Cn2ncc(Cl)c(Cl)c2=O)cc1S(=O)(=O)N1CCCN(C)CC1`, the solubility in series [1] came to 98 µM (≈ 47.9 µg/mL). In addition, the results for the Stabilty in [3] and in [4] were 84% and 0%, respectively. The compound further gave a concentration for half-maximal inhibition (IC50) in series [2] of 5.4 µM.

As to `Cc1ccc(NC(=O)Cn2ncc(Cl)cc2=O)cc1S(=O)(=O)NCCc1ccccn1`, the Ki in series [5] came to 36 µM. The half-inhibitory concentration (IC50) in [2] was 72.9 µM.

`Cc1ncc(NC(=O)Cn2ncc(Cl)c(Cl)c2=O)cc1S(=O)(=O)N1CCCN(C)CC1` registered a solubility in series [1] of 96 µM (≈ 47 µg/mL). Also, the results for the Stabilty in [3] and in series [4] were 70% and 3%, respectively. In addition, the IC50 in [2] was over 200 µM.

In the case of `Cc1cnc(NC(=O)Cn2ncc(Cl)c(Cl)c2=O)cc1S(=O)(=O)N(C)C`, the solubility in [1] was 7.6 µM (≈ 3.19 µg/mL).

In [1], `O=C(NC[C@H](O)CN1CCc2ccccc2C1)c1cc(NC2COC2)ncn1` gave a solubility of 101 µM (≈ 38.7 µg/mL).

For the compound `Cc1ccc(NC(=O)Cn2ncc(Cl)c(Cl)c2=O)cc1S(=O)(=O)N(C)C`, the IC50 in series [2] amounted to 14.1 µM.

For `Nc1nc2cc(CC[C@H]3C[C@@H](n4ccc5c(N)ncnc54)[C@H](O)[C@@H]3O)ccc2cc1Br` [ONAMETOSTAT], the solubility in series [1] turned out to be 7 µM (≈ 3.38 µg/mL).

`Cc1cc(NC(=O)Cn2ncc(Cl)c(Cl)c2=O)cc(S(=O)(=O)NCCc2ccccn2)c1C` gave a solubility in series [1] of 3.7 µM (≈ 1.89 µg/mL). In addition, the concentration for half-maximal inhibition (IC50) in series [2] came out at 2.5 µM.
